# Ba/F3 V617F tox: reduced viability of JAK2V617F-dependent Ba/F3 cells, primary screen, JAK2V617F inhibitor project, cell-based, Ba/F3 EpoR-JAK2V617F, luminescence. inhibition, % at 5.6 µM. hit rate 1.1% among 220,000. ATP luminescence;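 active = inhibition above the campaign mean plus 3 SD over all tested compounds, cut at about 24% in these data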;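 also: cytokine-independent growth of Ba/F3 cells driven by EpoR plus mutant JAK2; 0% = DMSO-treated cells and 100% = JAK inhibitor I control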
# bCat nuc transl: modulators of beta-catenin nuclear translocation, primary screen, imaging, HeLa cells, immunofluorescence, high-content | nuclear translocation activity, % at 5 µM | hit rate 0.3% among 190,000 | AID 1665, 2009;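 active = nuclear translocation activity above 50% at 5 µM, with a well cell count of 50 or more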;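 also: per-cell ratio of nuclear to cytoplasmic median beta-catenin stain intensity; plate controls were DMSO negative control for no effect and GSK-3 inhibitor IX positive control for full effect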
#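 test system = HeLa cells, endogenous beta-catenin | dosing = single 5 µM dose plus 0.02–20 µM confirmation series | times = compound treatment 24 h, 37°C, 5% CO2 | technique = beta-catenin immunofluorescence imaging with DAPI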
# Lmaj promast: Leishmania major promastigote growth inhibition, primary screen | inhibition, % at 10 µM | Leishmania major promastigotes, resazurin fluorescence viability | AID 1063, 2008 | hit rate 9% among 200,000; in the data active = inhibition above about 50%;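 also: promastigotes grown with compound for 44 hours at 28 °C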
# APP 5UTR inh: inhibitors of APP translation via 5'UTR reporter, primary screen, APP 5'UTR luciferase, SH-SY5Y cells. SH-SY5Y APP 5'UTR-luciferase reporter, luminescence. inhibition, % at 2 µM. hit rate 0.82% among 190,000;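 active = inhibition above a set limit, derived from the sample mean plus 3 SD, cut at about 45% in these data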
# MT stabilizer: microtubule stabilizers in HeLa cells, primary screen, imaging, high-content imaging; % tubulin-high responders, % at 10 µM; hit rate 0.83% among 200,000; HeLa tubulin immunostaining HCS, 24 h; share of cells brighter than vehicle mean+2SD;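 active = plate Z-score above 3 for both tubulin-high and condensed-nucleus cell shares, with cell loss under 80%, at 10 µM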;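 also: anti alpha tubulin signal scored within the nucleus-defined area of each cell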
# BaF3 tox: parental Ba/F3 cell viability inhibition, counter-screen for JAK2V617F inhibitor project, murine pro-B, CellTiter-Glo luminescence; inhibition, % at 5.6 µM; CellTiter-Glo ATP luminescence; AID 1486, 2009; hit rate 1.1% among 220,000;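 active = inhibition above a per-campaign cutoff, the mean inhibition of all tested compounds plus 3 SD, cut at about 27% in these data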;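 also: 0% = DMSO wells and 100% = JAK Inhibitor I control wells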
# An asterisk follows results filed as active; / = no result given. Hits are enriched below; roughly 9.6% of the tested compounds scored in any of these assays.
SMILES,Ba/F3 V617F tox,bCat nuc transl,Lmaj promast,APP 5UTR inh,MT stabilizer,BaF3 tox
Cc1cc(/C=N/Nc2nc(N3CCOCC3)nc(N3CCOCC3)n2)c(C)n1-c1ccccc1,-3,0,8,17,3,6
O=C(COc1ccc(C(=O)c2ccccc2)cc1)NC1CCCCCC1,0,/,62*,18,4,3
C1CCN(c2nc(N3CCCCC3)nc(N3CCNCC3)n2)CC1,0,-3,68*,6,2,3
Cc1cccc(OCCN2C(=O)C(=O)c3cc(C)ccc32)c1,86*,2,0,93*,3,84*
Cc1ccc2[nH]c(=O)c(CN(Cc3ccc4c(c3)OCO4)Cc3nnnn3Cc3ccco3)cc2c1,1,-1,100*,-16,2,7
CCCCN=Cc1c(C)[nH]n(-c2ccccc2)c1=S,0,-4,-5,7,2,5
COc1ccc(N(CC(O)Cn2c3ccccc3c3ccccc32)S(=O)(=O)c2ccccc2)cc1 (centres undefined),3,0,30,-5,2,9
Cc1nc(/C(N)=N/OC(=O)Cc2ccccc2)no1,-3,-2,-4,-1,2,3
COc1ccc(/C=C/C(=O)NC(C)(C)C)cc1S(=O)(=O)N1CCOCC1,1,-1,0,2,3,6
CCn1ncc(/C=N\NC(=O)Cc2ccc([N+](=O)[O-])cc2)c1C,-3,/,-5,-56,1,2
CC(=O)N/N=C/C1=CCC2CC1C2(C)C (centres undefined),5,-1,7,-7,3,1
CCN(CC)S(=O)(=O)c1ccc(NC(=O)COc2nc3ccccc3nc2N2CCOCC2)cc1,-8,-5,10,0,3,2
Cc1cc(=O)c2cc3nc(-c4cccnc4)oc3c(Br)c2o1,-1,-3,/,/,/,0
Cc1cccc(N2CCN(C(=O)c3ccncc3)CC2)c1C,5,/,-5,4,45*,7
CN(C)c1nc(NC(C)(C)C)nc(NC(C)(C)C)n1,-2,1,60*,-4,2,0
Fc1ccc(NC(=S)Nc2ccc(Cl)cc2)cc1,3,1,63*,17,6,10
CN(CC(=O)Nc1ccc(S(=O)(=O)N2CCCC2)cc1)Cc1cccc(Cl)c1Cl,4,0,99*,1,3,8
N=c1c2c(n(Cc3ccc(Cl)c(Cl)c3)c3c1CCC3)CCCC2,88*,4,100*,12,5,76*
CN(C)c1ccc(-c2nc3ccccc3n2C)cc1,44*,2,40,-98,3,53*
O=C(Nc1cccc(Cl)c1N1CCOCC1)c1cccnc1Cl,-1,1,/,/,/,0
Cn1c2c(c(=O)n(C)c1=O)C(C(F)(F)F)(C(F)(F)F)N=C(CCC1CCCCC1)N2,6,0,90*,1,2,3
O=C(Oc1ccccc1)c1ccc2c(c1)C(=O)N(Cc1ccncc1)C2=O,-1,-5,/,/,/,-3
CC(CCc1ccccc1)NCC(O)COc1ccccc1 (centres undefined),1,-1,83*,-31,11,9
O=C(Nc1ccccc1-c1ccccc1)C(=O)Nc1ccccc1-c1ccccc1,-2,0,/,/,/,-3
Cc1ccc(-n2c(-c3ccncc3)n[nH]c2=S)c(C)c1,-2,-5,-4,-14,3,-4
SMILES,Ba/F3 V617F tox,bCat nuc transl,Lmaj promast,APP 5UTR inh,MT stabilizer,BaF3 tox
CC1(C)CC(=O)C2=C(C1)OC(N)=C(C#N)C2c1cn(-c2ccccc2)nc1-c1ccccc1 (centres undefined),-4,-2,90*,-3,4,1
O=C(c1ccco1)N1CCN(CCCCOc2cccc3ccccc23)CC1,-3,-3,88*,-19,2,3
O=C1NC(=O)C(CC(=O)N(Cc2cccs2)C2(C(=O)NC3CCCCC3)CCCCC2)N1 (centres undefined),5,-3,-3,5,3,88*
Cc1nn(-c2ccccc2)c(C)c1NC(=O)COc1ccc(C#N)cc1,-1,4,-5,-18,4,6
O=C(NCc1ccco1)/C(=C/c1cccc(C(F)(F)F)c1)c1nc2ccccc2[nH]1,-4,2,80*,8,8,6
O=C(CSc1ncc(C(F)(F)F)cc1Cl)N1CCN(S(=O)(=O)c2ccc(Cl)cc2)CC1,-4,-1,90*,4,1,2
c1ccc(-c2nnc(N3CCN(c4ccccn4)CC3)c3ccccc23)cc1,-1,-1,33,1,2,1
CSc1cccc(NC(=S)N(CCCN2CCCC2)Cc2cccn2Cc2ccc(Cl)cc2)c1,4,0,101*,12,3,10
O=C(Nc1ccc2c(c1)OCCO2)c1cncc(Br)c1,1,-2,-3,-157,2,3
O=C1CCCCc2sc(Br)c([N+](=O)[O-])c2N1,2,0,/,/,/,-3
CN1CCN(C(=S)c2cn(CCOc3ccccc3F)c3ccccc23)CC1,-2,1,27,18,1,3
COc1ccc(-n2nc(C(=O)c3cccs3)cc(-c3nc4ccccc4[nH]3)c2=N)cc1,-2,-5,99*,-2,3,5
COc1ccc(N(C)C(=S)Oc2ccc(C(=O)Nc3ccccc3)cc2)cc1,3,-2,-5,-12,44*,1
Cc1ncc(CO)c(/C=N/NC(=O)c2cc3c(s2)CCCC3)c1O,4,0,98*,27,7,-2
CCCn1nnc(NC(=O)c2ccc(-c3cccc(Cl)c3)o2)n1,-4,-1,77*,-33,5,-3
C#CCn1c(=NC(=O)c2ccc(Br)s2)sc2cccc(OC)c21,0,5,10,-42,7,3
CC1CCCCN1S(=O)(=O)c1ccc(N(C(=O)c2cnccn2)C(C(=O)NC2CCCC2)c2cccs2)cc1 (centres undefined),0,-2,93*,2,2,3
COC(=O)c1ccncc1C(=O)Nc1ccc(F)cc1,-2,-3,-4,-6,3,-2
COc1ccccc1NS(=O)(=O)c1cccc(NC(=O)Nc2cccc(Cl)c2)c1,-3,2,100*,7,6,-3
Cn1ccnc1SCC(=O)Nc1ccc(Cl)cn1,-6,-2,5,-8,3,-1
O=C(NCc1ccco1)c1cccc(C(F)(F)F)c1,-2,1,-2,-2,1,5
